Measured values from ChEMBL document CHEMBL5338787, “Discovery of Novel Bruton's Tyrosine Kinase PROTACs with Enhanced Selectivity and Cellular Efficacy” (J Med Chem, 2023).
Activity calls are given as the source filed them. The rule behind the calls is not given here.

Columns and labels:
Format in all cases: cell-based
[1] = molecular target: Tyrosine-protein kinase HCK (Homo sapiens) (UniProt P08631); assay: Degradation of HCK in human TMD8 cells by measuring protein level at 111 nM for 6 hrs using label free proteomic analysis
Summary of the method: (§1)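 TMD8 cells (2 × 10^6) given 111 nM or DMSO for 6 h in duplicate. Lysed in 5% SDS/50 mM TEAB pH 8.5. 200 μg protein reduced (10 mM DTT, 55 °C, 30 min), alkylated (50 mM iodoacetamide), S-Trap processed, then LC-MS/MS. Label-free matched-peptide quantitation against DMSO, human UniProt; Benjamini–Hochberg-corrected p-values.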

[2] = molecular target: Tyrosine-protein kinase BTK (Homo sapiens, UniProt Q06187); assay: Degradation of BTK in human TMD8 cells by measuring protein level at 111 nM for 6 hrs using label free proteomic analysis; summary of the method: as §1
[3] = molecular target: Tyrosine-protein kinase CSK (Homo sapiens) (UniProt P41240); assay: Degradation of CSK in human TMD8 cells by measuring protein level at 111 nM for 6 hrs using label free proteomic analysis; summary of the method: as §1
[4] = molecular target: Tyrosine-protein kinase SYK (Homo sapiens) (UniProt P43405); assay: Degradation of SYK in human TMD8 cells by measuring protein level at 111 nM for 6 hrs using label free proteomic analysis; summary of the method: as §1
[5] = molecular target: T1, Protein cereblon/Tyrosine-protein kinase BTK (Homo sapiens, UniProt Q06187+Q96SW2); assay: PROTAC activity at BTK/CRBN protein protein interaction in human JeKo-1 cell assessed as degradation of BTK incubated for 17 hrs measured by Western blot analysis
Summary of the method: (§2)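 Ramos or JeKo-1 cells (2 × 10^6 per well) were exposed for 17 h to 3000–0.15 nM PROTAC in 3-fold steps. Cells were lysed and analysed by western blot, with BTK normalised to β-actin. DC50 and Dmax come from the dose-response; DC50 is the mean ± SD of two independent experiments.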
Target sequence in this assay (Q06187 whole entry): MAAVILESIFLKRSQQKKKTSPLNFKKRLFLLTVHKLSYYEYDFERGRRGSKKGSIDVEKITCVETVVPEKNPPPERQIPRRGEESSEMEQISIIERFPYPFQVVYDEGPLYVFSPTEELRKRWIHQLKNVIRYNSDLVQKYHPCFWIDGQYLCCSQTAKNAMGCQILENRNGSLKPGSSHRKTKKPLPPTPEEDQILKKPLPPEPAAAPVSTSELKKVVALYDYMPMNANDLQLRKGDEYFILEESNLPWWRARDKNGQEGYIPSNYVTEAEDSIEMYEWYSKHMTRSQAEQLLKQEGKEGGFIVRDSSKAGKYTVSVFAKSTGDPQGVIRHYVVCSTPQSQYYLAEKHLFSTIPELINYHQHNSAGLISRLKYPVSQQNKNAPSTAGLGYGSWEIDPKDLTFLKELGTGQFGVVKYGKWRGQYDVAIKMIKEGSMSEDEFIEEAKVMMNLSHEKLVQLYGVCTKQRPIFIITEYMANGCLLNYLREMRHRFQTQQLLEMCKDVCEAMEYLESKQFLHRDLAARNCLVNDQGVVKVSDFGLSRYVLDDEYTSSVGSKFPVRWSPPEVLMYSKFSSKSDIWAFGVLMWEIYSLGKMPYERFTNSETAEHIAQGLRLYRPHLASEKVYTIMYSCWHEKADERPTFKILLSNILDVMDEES
Target sequence in this assay (Q96SW2 whole entry): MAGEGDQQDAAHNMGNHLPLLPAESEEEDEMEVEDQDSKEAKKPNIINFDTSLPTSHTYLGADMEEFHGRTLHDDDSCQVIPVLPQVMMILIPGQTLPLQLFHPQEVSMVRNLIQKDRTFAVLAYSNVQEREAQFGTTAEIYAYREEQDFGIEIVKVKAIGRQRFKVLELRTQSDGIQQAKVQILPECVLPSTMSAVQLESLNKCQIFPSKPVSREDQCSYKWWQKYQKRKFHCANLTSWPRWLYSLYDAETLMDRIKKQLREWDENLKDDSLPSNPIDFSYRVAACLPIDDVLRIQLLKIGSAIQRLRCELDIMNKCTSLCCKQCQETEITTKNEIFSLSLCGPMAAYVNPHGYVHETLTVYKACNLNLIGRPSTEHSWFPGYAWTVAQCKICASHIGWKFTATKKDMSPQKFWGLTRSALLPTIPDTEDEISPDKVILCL

[6] = molecular target: Tyrosine-protein kinase Lyn (Homo sapiens) (UniProt P07948); assay: Degradation of LYN in human TMD8 cells by measuring protein level at 111 nM for 6 hrs using label free proteomic analysis; summary of the method: as §1
[7] = molecular target: T1, Protein cereblon/Tyrosine-protein kinase BTK; assay: PROTAC activity at BTK/CRBN protein protein interaction in human Ramos cell assessed as degradation of BTK incubated for 17 hrs measured by Western blot analysis relative to control; summary of the method: as §2
Target sequence in this assay (Q06187 2-659 limits assumed): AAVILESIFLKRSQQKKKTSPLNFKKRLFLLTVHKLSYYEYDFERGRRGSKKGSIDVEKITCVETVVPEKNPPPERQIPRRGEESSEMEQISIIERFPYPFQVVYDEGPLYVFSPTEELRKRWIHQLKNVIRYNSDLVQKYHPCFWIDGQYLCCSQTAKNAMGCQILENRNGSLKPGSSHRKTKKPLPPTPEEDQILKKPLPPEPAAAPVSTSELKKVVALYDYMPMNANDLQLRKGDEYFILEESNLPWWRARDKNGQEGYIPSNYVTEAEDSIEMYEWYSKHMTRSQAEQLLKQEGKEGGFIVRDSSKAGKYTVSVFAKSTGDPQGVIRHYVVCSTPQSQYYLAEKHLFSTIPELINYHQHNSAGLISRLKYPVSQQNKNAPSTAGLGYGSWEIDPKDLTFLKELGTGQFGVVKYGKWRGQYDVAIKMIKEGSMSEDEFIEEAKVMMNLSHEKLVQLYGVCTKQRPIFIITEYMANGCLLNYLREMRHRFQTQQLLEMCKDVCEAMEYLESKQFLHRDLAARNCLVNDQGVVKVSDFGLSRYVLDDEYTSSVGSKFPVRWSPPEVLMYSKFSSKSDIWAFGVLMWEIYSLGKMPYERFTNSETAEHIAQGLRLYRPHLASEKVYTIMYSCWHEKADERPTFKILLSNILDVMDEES
Target sequence in this assay (Q96SW2 whole entry partner): as the sequence (Q96SW2 whole entry) above

[8] = molecular target: Non-receptor tyrosine-protein kinase TYK2 (Homo sapiens) (UniProt P29597); assay: Degradation of TYK2 in human TMD8 cells by measuring protein level at 111 nM for 6 hrs using label free proteomic analysis; summary of the method: as §1
[9] = molecular target: Eukaryotic peptide chain release factor GTP-binding subunit ERF3A (Homo sapiens) (UniProt P15170); assay: Degradation of […] in human TMD8 cells by measuring protein level at 111 nM for 6 hrs using label free proteomic analysis; summary of the method: as §1
[10] = molecular target: Tyrosine-protein kinase Fes/Fps (Homo sapiens) (UniProt P07332); assay: Degradation of Fes/Fps in human TMD8 cells by measuring protein level at 111 nM for 6 hrs using label free proteomic analysis; summary of the method: as §1
[11] = molecular target: T2, Zinc finger protein 280D (Homo sapiens) (UniProt Q6N043); assay: Degradation of […] in human TMD8 cells by measuring protein level at 111 nM for 6 hrs using label free proteomic analysis; summary of the method: as §1
T2 sequence (whole entry): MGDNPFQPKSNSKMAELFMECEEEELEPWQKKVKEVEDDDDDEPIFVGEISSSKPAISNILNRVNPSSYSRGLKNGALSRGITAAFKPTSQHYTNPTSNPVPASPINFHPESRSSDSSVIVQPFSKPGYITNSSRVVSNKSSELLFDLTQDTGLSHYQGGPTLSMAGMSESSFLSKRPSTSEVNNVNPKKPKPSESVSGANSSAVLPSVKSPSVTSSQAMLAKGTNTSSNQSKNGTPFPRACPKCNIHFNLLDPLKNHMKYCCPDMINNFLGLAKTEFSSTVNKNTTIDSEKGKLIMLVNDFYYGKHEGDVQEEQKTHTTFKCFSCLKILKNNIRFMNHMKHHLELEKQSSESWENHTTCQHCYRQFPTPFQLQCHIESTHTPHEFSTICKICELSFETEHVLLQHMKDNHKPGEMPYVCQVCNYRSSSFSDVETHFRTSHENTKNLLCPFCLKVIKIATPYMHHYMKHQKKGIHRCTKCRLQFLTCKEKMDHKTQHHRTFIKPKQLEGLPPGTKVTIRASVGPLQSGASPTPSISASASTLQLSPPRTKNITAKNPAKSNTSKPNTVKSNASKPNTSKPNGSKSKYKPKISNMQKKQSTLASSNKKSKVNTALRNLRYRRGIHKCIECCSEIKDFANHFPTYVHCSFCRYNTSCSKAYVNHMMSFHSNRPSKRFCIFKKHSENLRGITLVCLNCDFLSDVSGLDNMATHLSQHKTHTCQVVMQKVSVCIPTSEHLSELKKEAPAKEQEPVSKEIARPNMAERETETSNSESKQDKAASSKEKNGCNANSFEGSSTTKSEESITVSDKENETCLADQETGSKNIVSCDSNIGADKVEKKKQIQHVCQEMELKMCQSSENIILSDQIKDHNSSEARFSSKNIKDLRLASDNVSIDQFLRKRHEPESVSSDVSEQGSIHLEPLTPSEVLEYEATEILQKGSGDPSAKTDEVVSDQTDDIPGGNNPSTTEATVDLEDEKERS

[12] = molecular target: Tyrosine-protein kinase FRK (Homo sapiens) (UniProt P42685); assay: Degradation of FRK in human TMD8 cells by measuring protein level at 111 nM for 6 hrs using label free proteomic analysis; summary of the method: as §1
[13] = molecular target: T1, Protein cereblon/Tyrosine-protein kinase BTK; assay: PROTAC activity at BTK/CRBN protein protein interaction in human JeKo-1 cell assessed as degradation of BTK incubated for 17 hrs measured by Western blot analysis relative to control; summary of the method: as §2
Target sequence in this assay (Q06187 2-659 limits assumed): as the sequence (Q06187 2-659 limits assumed) above
Target sequence in this assay (Q96SW2 whole entry partner): as the sequence (Q96SW2 whole entry) above

[14] = molecular target: DNA-binding protein Ikaros (Homo sapiens) (UniProt Q13422); assay: Degradation of IKZF1 in human TMD8 cells by measuring protein level at 111 nM for 6 hrs using label free proteomic analysis; summary of the method: as §1
[15] = molecular target: Zinc finger protein Aiolos (Homo sapiens) (UniProt Q9UKT9); assay: Degradation of IKZF3 in human TMD8 cells by measuring protein level at 111 nM for 6 hrs using label free proteomic analysis; summary of the method: as §1
[16] = molecular target: T1, Protein cereblon/Tyrosine-protein kinase BTK; assay: PROTAC activity at BTK/CRBN protein protein interaction in human Ramos cell assessed as degradation of BTK incubated for 17 hrs measured by Western blot analysis; summary of the method: as §2
Target sequence in this assay (Q06187 whole entry): as the sequence (Q06187 whole entry) above
Target sequence in this assay (Q96SW2 whole entry): as the sequence (Q96SW2 whole entry) above

Chain of Tyrosine-protein kinase HCK (Homo sapiens) (P08631 2-526 limits assumed): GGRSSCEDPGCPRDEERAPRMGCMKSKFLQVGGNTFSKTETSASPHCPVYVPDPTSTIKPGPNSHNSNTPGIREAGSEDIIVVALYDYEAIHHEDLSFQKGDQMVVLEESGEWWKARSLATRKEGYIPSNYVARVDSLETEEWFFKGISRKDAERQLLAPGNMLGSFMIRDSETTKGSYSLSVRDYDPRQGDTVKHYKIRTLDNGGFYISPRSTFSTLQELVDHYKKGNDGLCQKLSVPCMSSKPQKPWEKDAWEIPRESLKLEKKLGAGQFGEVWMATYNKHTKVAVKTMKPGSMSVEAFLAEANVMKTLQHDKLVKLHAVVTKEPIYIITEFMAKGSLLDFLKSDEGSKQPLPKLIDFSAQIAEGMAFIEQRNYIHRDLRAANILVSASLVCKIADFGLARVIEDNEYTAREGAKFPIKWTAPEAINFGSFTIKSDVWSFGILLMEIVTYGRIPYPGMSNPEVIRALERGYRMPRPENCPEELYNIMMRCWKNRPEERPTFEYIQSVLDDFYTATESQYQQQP
Chain of Tyrosine-protein kinase BTK (Q06187 whole entry): as the sequence (Q06187 whole entry) above
Chain of Non-receptor tyrosine-protein kinase TYK2 (Homo sapiens) (P29597 whole entry): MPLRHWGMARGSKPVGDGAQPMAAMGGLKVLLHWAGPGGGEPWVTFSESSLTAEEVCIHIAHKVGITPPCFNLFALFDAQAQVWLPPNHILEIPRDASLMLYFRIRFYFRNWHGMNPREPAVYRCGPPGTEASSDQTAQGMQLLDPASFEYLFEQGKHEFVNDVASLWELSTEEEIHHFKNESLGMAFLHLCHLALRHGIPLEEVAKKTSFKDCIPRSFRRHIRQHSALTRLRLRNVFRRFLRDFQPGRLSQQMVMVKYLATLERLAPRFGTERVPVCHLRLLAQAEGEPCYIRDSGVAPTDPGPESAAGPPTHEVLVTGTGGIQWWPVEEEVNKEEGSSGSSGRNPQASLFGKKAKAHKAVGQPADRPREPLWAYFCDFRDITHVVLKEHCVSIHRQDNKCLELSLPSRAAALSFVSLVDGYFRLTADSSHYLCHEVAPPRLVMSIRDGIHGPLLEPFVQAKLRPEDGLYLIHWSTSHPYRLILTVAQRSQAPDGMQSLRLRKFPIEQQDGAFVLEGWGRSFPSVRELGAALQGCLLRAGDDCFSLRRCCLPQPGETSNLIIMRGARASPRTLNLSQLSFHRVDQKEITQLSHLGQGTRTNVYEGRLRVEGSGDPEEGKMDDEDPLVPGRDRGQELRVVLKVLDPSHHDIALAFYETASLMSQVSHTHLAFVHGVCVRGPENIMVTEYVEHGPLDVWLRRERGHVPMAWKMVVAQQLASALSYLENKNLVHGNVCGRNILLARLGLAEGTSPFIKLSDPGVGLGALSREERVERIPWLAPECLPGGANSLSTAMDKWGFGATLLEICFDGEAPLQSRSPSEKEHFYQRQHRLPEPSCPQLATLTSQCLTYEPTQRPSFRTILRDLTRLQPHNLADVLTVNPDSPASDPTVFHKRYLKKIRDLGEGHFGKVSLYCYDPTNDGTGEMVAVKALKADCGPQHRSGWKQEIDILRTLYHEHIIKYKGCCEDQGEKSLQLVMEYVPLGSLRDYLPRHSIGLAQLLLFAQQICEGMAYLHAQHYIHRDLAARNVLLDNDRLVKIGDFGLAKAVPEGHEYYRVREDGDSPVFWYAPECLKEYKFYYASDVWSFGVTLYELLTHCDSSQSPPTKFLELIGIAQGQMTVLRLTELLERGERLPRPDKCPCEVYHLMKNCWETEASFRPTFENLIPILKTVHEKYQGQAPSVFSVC
Chain of Eukaryotic peptide chain release factor GTP-binding subunit ERF3A (Homo sapiens) (P15170 whole entry): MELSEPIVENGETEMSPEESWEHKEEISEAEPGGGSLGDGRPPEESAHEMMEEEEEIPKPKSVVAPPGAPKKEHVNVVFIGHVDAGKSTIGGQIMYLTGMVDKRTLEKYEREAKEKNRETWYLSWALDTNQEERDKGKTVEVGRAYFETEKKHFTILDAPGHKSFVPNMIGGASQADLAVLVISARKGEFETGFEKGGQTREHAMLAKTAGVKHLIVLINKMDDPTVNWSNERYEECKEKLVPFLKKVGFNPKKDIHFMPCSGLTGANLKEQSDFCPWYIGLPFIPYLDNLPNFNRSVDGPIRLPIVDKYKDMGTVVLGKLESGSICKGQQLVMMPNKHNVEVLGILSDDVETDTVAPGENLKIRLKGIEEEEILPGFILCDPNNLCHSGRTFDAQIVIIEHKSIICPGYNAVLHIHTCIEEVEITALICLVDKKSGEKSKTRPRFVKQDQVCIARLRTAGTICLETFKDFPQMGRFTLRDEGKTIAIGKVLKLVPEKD
Chain of Tyrosine-protein kinase Lyn (Homo sapiens) (P07948 2-512 limits assumed): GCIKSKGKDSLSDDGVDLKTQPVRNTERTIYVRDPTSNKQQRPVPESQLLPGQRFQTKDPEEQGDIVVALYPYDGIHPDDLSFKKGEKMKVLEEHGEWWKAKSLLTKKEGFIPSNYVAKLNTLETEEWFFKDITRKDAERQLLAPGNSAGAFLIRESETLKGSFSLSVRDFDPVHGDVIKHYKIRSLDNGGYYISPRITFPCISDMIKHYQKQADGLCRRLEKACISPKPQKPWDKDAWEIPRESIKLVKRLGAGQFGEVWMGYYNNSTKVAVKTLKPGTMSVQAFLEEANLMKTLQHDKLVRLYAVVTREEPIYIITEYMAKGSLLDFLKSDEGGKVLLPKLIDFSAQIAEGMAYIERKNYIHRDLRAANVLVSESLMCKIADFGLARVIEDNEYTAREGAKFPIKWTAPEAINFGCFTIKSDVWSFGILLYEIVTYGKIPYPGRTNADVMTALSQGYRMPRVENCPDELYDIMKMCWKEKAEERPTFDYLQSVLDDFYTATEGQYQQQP

Compound	Activity [1]	Activity [2]	Activity [3]	Activity [4]	DC50 [5] [nM]	Activity [6]	Emax [7] [%]	Activity [8]	Activity [9]	Activity [10]	Activity [11]	Activity [12]	Emax [13] [%]	Activity [14]	Activity [15]	DC50 [16] [nM]
C[C@H]1CN(C(=O)CNc2cccc3c2C(=O)N(C2CCC(=O)NC2=O)C3=O)CCN1c1ccc(Nc2cc(-c3ccnc(N4CCn5c(cc6c5CC(C)(C)C6)C4=O)c3CO)cn(C)c2=O)nc1 (some centres not stated)	inactive	Active	inactive	inactive	0.6	inactive	97.1	inactive	inactive	inactive	Active	inactive	95.7	Active	Active	0.5
C[C@H]1CN(C(=O)COc2cccc3c2C(=O)N(C2CCC(=O)NC2=O)C3=O)CCN1c1ccc(Nc2cc(-c3ccnc(N4CCn5c(cc6c5CC(C)(C)C6)C4=O)c3CO)cn(C)c2=O)nc1 (some centres not stated)	inactive	Active	inactive	inactive	3.1	inactive	96.2	inactive	inactive	inactive	Active	inactive	97	inactive	inactive	1.7
